# An excerpt weighted towards active compounds, which were near 6.4% of everything screened.
# MPTP inh – inhibitors of mitochondrial permeability transition pore; isolated mouse mitochondria, Ca2+ swelling absorbance, 30 min; inhibition, % at 10 µM; actives 1.4% (n = 360,000); AID 602449;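 active = inhibition of 50% or more, scaled per plate between neutral and stimulator controls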;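 also: 0% = DMSO wells given calcium and 100% = 1 mM EGTA wells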
# GRIN3A LBD mod – modulators (binders) of human NR3A ligand-binding domain; NR3A LBD differential scanning fluorimetry, Tm shift; 0% = protein alone, 100% = glycine-bound protein; Tm shift relative to glycine control, % at 25 µM; actives 2.5% (n = 340,000);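 active = melting temperature shift of at least 10% of the positive control shift, at one fixed dose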
# WT yeast gro inh – growth inhibition of WT yeast, mitochondrial fusion screen; mitochondrial fusion phenotypic screen, WT strain; inhibition, % at 10 µM; actives 2.1% (n = 190,000); in the data active = inhibition above about 58%; tested in S. cerevisiae
# Tb MetRS inh – blocks T. brucei methionyl-tRNA synthetase activity | inhibition, % at 11.9 µM | purified T. brucei MetRS, ATP depletion, Kinase-Glo luminescence | AID 624268 | actives 0.4% (n = 360,000);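 active = inhibition above a per-plate cutoff of the control wells' mean inhibition plus 3 SD, cut at about 5.5% in these data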;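 also: 0% = DMSO wells median and 100% = median of wells with control inhibitor compound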
#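 Test system: purified T. brucei MetRS enzyme. Also added: ATP, methionine and E. coli bulk tRNA substrates. Compound: 11.9 µM single point. Schedule: 15 min enzyme-compound preincubation, 2 h reaction, 10 min detection, 25 °C. Signal: luciferase luminescence of residual ATP, Kinase-Glo. Evaluation: percent inhibition versus plate control medians. Controls: DMSO wells, low control.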
# CHOP inhibitor – CHOP inhibition in unfolded protein response | CHO-K1 CHOP-promoter luciferase, tunicamycin-induced, 15-18 h | inhibition, % at 10 µM | actives 3.8% (n = 220,000);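 active = compounds that reduced the stress-induced luciferase reporter signal by more than about 70% of percent inhibition, limit read from the data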;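 also: 0% = tunicamycin plus vehicle and 100% = wells without tunicamycin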
# EBV gp42 inh – EBV gp42 inhibition | Q1HVG2 | inhibition, % (tested at 21.74 µM) | Fluorescence polarization binding assay, mP read-out | actives 0.42% (n = 220,000); in the data active = inhibition above about 50%
# Target sequence (Q1HVG2 whole entry, looked up): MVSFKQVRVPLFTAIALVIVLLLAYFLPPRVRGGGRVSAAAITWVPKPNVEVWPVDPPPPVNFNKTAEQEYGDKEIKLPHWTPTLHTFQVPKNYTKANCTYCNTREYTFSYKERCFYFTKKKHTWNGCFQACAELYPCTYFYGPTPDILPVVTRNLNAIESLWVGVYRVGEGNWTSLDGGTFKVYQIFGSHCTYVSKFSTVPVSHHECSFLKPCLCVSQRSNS
# * = called active by the depositor; · = no result shown.
SMILES,MPTP inh,GRIN3A LBD mod,WT yeast gro inh,Tb MetRS inh,CHOP inhibitor,EBV gp42 inh
CCOC(=O)N1CCN(C(=O)CSCC(=O)Nc2nc(-c3ccc(-c4ccccc4)cc3)cs2)CC1,44,4,31,0,85*,-13
COc1ccccc1-c1cnc(C(O)c2c(C)cccc2C)[nH]1 (stereo not given),1,·,·,0,·,·
CCOc1ccc2nc(NC(=O)NC3CCCCC3)sc2c1,4,18*,-6,-1,27,-11
O=C(OCC(=O)N1CCN(C(=O)c2ccco2)CC1)c1cc(-c2ccco2)nc2ccccc12,2,-1,2,0,30,76*
O=C(Nc1cccc(-c2nnco2)c1)c1cccs1,-1,2,·,-1,-3,-4
O=C(CN1C(=O)COc2ccccc21)N(Cc1cccnc1)Cc1cccc(F)c1,-3,2,77*,0,4,-10
CCCCCc1c(C)nc(Nc2ccc(F)cc2)[nH]c1=O,38,0,-15,0,82*,-1
CCCCN(Cc1ccccc1)S(=O)(=O)c1cc2c(cc1Br)CC(C)N2C(C)=O (stereo not given),0,-3,·,0,·,·
O=C(/C=C/c1ccccc1)NCCSCc1ccc(Cl)cc1,23,12*,5,3,15,-14
CNc1nc(Sc2ccccc2)cc(C(F)(F)F)n1,1,0,5,-1,40,2
COc1ccc(/C=C2\CCCC3C2=NN(C(=O)c2ccco2)C3c2ccc(OC)c(OC)c2)cc1OC (stereo not given),-3,-3,-6,-1,1,-11
Nc1nn(-c2ccccc2)c(N)c1N=Nc1ccc2c(c1)OCO2,-8,-8,-9,-1,-22,-37
C/C(=N\NC(=O)c1cc(C(C)(C)C)[nH]n1)C12CC3CC(CC(C3)C1)C2,1,-1,20,1,69,7
CNC(=O)CSc1nnc(-c2ccco2)n1-c1cccc(C)c1C,-4,-1,·,0,·,·
Cc1ccc(C)c(-n2c3nc(=O)[nH]c(=O)c-3cc3cc([N+](=O)[O-])ccc32)c1,1,4,-15,1,37,59*
O=C(NC1CCCCCC1)C(=S)NCc1ccccc1,1,3,73*,0,-5,1
CCOc1ccc(C=NNc2ccc(S(=O)(=O)Nc3ccccc3C(=O)O)cc2[N+](=O)[O-])cc1OC,9,15*,·,0,·,·
CC(=O)Nc1cccc2c1Cc1ccccc1-2,0,36*,·,-1,·,·
O=C(O)c1cc2nc3c(c(C(F)(F)F)n2n1)CCc1ccccc1-3,4,11*,1,0,-22,-24
CCC(=O)Nc1cccc(-c2nc3ccccc3o2)c1,0,-3,8,0,0,-21
CCN(Cc1ccncc1)C(=O)c1cc(COc2c(F)cccc2F)on1,1,32*,·,0,·,·
Cc1ccc(/C=N/n2cnc3sc4c(c3c2=O)CCCC4)o1,-1,0,3,-1,2,-27
FC(F)(F)c1nc(N2CCCC2)ncc1-c1nnnn1-c1ccc(Cl)cc1,2,-5,59*,-1,67,-1
O=C(Nc1nc2ccccc2n1CCOc1ccc(Cl)cc1)c1ccco1,1,-14,70*,0,47,-4
O=C(NCCc1c[nH]c2ccccc12)c1cc(Cl)c2c(c1)OCO2,-2,30*,·,0,·,·
SMILES,MPTP inh,GRIN3A LBD mod,WT yeast gro inh,Tb MetRS inh,CHOP inhibitor,EBV gp42 inh
CC(=NN=C(C)c1ccc(O)cc1)c1ccc(O)cc1,1,5,·,0,·,·
CC(=O)c1ccc(OCCNS(=O)(=O)c2ccc(-n3cnnn3)c(C)c2)cc1,1,1,·,0,·,·
CCCCN1C(=O)c2ccc(C(=O)Nc3cccc(C)c3C)cc2C1=O,0,0,11,3,76*,-16
CC(C)C(=O)NC(C)C(c1cccs1)N1CCN(c2ccccc2)CC1 (stereo not given),0,-1,-12,-1,17,-12
CCNC(=O)C1(C)CCN(C(=O)c2ccc3c(c2)CCO3)C1 (stereo not given),0,·,·,0,·,·
O=C(COC(=O)c1ccncc1)Nc1cc(Cl)ccc1Cl,-1,3,2,-1,12,-10
CCOC(=O)c1c(-c2ccc(OC)cc2)csc1/N=C/C1=C(O)CCCC1=O,3,-9,60*,0,39,-22
CC1CCN(C(=O)COC(=O)CCC(=O)c2ccc(F)cc2)CC1,0,-1,·,0,·,·
O=C(CCN1CCN(c2ccccc2)CC1)N/N=C/c1ccc(O)c(O)c1O,4,-2,7,0,52,58*
O=C(COc1cccc2c1CCNC2=O)Nc1cccc(F)c1,-1,0,·,0,·,·
COc1ccccc1CCN=C(N)NS(=O)(=O)c1ccccc1,3,1,2,2,13,-15
CCN1C(=O)/C(=C/C=C2/Sc3ccccc3N2CCO)SC1=S,18,2,53,0,25,-19
CC(O)C(NS(=O)(=O)c1ccc(Cl)cc1)C(=O)OCC(=O)c1ccc2c(c1)NC(=O)CO2 (stereo not given),1,1,·,0,·,·
COC(=O)Cc1ccc(N(Cc2ccccc2F)S(=O)(=O)c2ccc(C)cc2)cc1,11,1,72*,0,-6,6
O=C(CSCc1cccc(Cl)c1)Nc1ccccc1-c1ccccc1,1,-1,64*,0,62,11
O=C(Nc1ccc(F)cc1)c1oc2ccccc2c1NC(=O)C1CCCC1,1,13*,6,0,71*,5
Cc1ccc(SC(C)c2nc(-c3ccccc3)no2)cc1 (stereo not given),6,0,2,-1,72*,-17
CSc1ccccc1OCc1cc(C(=O)N(C)CC2COCCO2)no1 (stereo not given),0,13*,·,-1,·,·
COc1cccc(NS(=O)(=O)c2ccc3c(c2)NC(=O)C(C)C(=O)N3)c1 (stereo not given),1,0,·,1,·,·
CCc1oc2ccccc2c1C(=O)c1cc(Br)c(O)c(Br)c1,44,-13,85*,0,19,-6
Cc1ccc(N=N/C(=C\O)C(=O)c2ccncc2)cc1,-2,1,-1,0,89*,-15
O=C(COc1ccc(CO)cc1)Nc1ccc(F)cc1,0,-4,-15,-1,22,-7
COc1cc(-c2onc3ccc(Br)cc23)cc(OC)c1OC,0,0,-8,0,-4,9
O=C(/C=C/c1ccccc1)Nn1c(-c2cccs2)nc2ccccc2c1=O,0,-15,3,2,19,0
